Compound activity deposited in PubChem by several laboratories.
Calb biofilm kill = clotrimazole potentiators killing C. albicans biofilm, primary screen, 4-compound mixtures; C. albicans biofilm persisters + clotrimazole, fluorescence viability; primary screen in compound mixtures of four per well; inhibition, % at 7.6 µM; 0.02% of 120,000 active;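 active = inhibition above 30.3% in the primary screen of four-compound pools, then above 30% when the compound was retested; inconclusive = passed the primary limit but could not be retested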;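 also: compounds exposed to preformed 24 h biofilms for 48 h; 0% = untreated biofilm control and 100% = clotrimazole plus chlorhexidine kill blank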
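Incubation: 24 h biofilm formation, then 48 h compound exposure, 37 °C | Material: C. albicans biofilms | Buffer or medium: RPMI/MOPS medium, pH 7.0 | Measured by: 2-h Alamar Blue fluorescence, 535/590 nm excitation/emission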
ROMK primary = ROMK potassium channel modulators, primary screen, cell-based, thallium flux, MLSMR library; ATP-sensitive inward rectifier potassium channel 1 (Homo sapiens), P48048; Tet-inducible ROMK, thallium flux fluorescence; actives lie on both sides; B-score at 10 µM; 2% of 130,000 active; AID 1918, 2009;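 active = signal ratio slope over the read window, or its plate-corrected B-score, at least 3 SD from the plate mean, either direction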;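 also: B-score of the F/F0 ratio slope over 7 to 12 s after thallium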
Target sequence (P48048 whole entry, looked up): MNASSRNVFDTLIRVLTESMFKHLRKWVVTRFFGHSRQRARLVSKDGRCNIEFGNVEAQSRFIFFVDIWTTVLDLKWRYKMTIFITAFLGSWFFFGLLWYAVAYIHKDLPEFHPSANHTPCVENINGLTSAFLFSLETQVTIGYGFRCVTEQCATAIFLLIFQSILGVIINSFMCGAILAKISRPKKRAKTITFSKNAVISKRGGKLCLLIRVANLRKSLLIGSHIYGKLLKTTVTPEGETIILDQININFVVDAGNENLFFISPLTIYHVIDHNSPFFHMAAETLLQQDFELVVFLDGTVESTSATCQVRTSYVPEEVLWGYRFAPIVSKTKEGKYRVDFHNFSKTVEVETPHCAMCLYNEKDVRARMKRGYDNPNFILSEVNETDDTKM
ROMK retest = ROMK channel modulator hit retest, confirmation, cell-based, thallium flux, duplicate, resupplied hits. 54% of 3,000 active. shares compounds with ROMK primary. fluorescence ratio; hits give low values. normalized thallium flux (F/F0 slope) at 10 µM;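 active = Flux at 10 µM at least 3 SD below or above vehicle control mean in one or both replicates; inconclusive = no clear call, values can overlap the other calls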
Numbers without * were called inactive; ? = inconclusive; . = no result given; ! = not confirmed by another sample. The sample as a whole holds a higher share of hits than the screen did.

SMILES	Calb biofilm kill	ROMK primary	ROMK retest
O=C1c2cccc3c([N+](=O)[O-])ccc(c23)C(=O)N1CCc1ccccn1	25	0.0051	.
CC(OC(=O)COc1ccccc1[N+](=O)[O-])C(=O)Nc1ccc(N2CCOCC2)cc1 (configuration not stated)	5	0.13	.
Fc1ccc(-n2cc(-c3ccccc3)c3c(N4CCOCC4)ncnc32)cc1	14	-0.79	.
CC(=O)Nc1nonc1NC(C)=O	.	0.09	.
CN1CCC2(CC1)C1CN(C)CC=C1C(C#N)=C(N)C2(C#N)C#N (configuration not stated)	7	-3.4*!	0.057*
C[C@H]1[C@H](C)CC[C@]2(C)CC[C@]3(C)C(=CC[C@@H]4[C@@]5(C)CC[C@@H](O)[C@](C)(C(=O)O)[C@@H]5CC[C@]43C)[C@H]12	13	.	0.081
O=C(O)c1cccc(NC(=S)NC(=O)c2ccc(-c3ccc(Cl)cc3)o2)c1	7	2.1*	0.083
CCOC(=O)C1=C(O)/C(=C/c2cn(CC(=O)N3CCCC3)c3ccccc23)SC1=Nc1ccccc1	4	0.52	.
CCC(C)(C)n1nnnc1C(C(C)C)N(CCN1CCOCC1)Cc1cc2cccc(C)c2[nH]c1=O (configuration not stated)	.	-2.9*	0.055*
Cc1nn(-c2ccccc2)c2c1C(c1ccccc1)C(C#N)=C(N)O2 (configuration not stated)	.	-2.9	.
CCSCc1nnc(SCC(=O)Nc2ccc(OC)cc2)n1C	10	0.15	.
CCOc1ccccc1NC(=O)C1CCC(CNc2c(N3CCCCC3)c(=O)c2=O)CC1 (configuration not stated)	6	0.38	.
CCOC(=O)C1C(=O)C=C(Nc2ccccc2F)CC1c1ccccc1 (configuration not stated)	17	-1.2	.
CC1CCc2c(sc(NC(=O)c3ccccc3C(=O)O)c2C#N)C1 (configuration not stated)	27	.	.
CSCC[C@H](NC(=O)Nc1ccc(S(N)(=O)=O)cc1)C(=O)O	10	.	.
O=C1c2cccc3c(N4CCCCC4)ccc(c23)C(=O)N1c1cccc(O)c1	17	-3.6*	?
C/C(=N\NC(=O)c1cccc(S(=O)(=O)N2CCCC2)c1)c1cccs1	1	0.44	.
CCOC(=O)Nc1c(C(=O)OC)[nH]c2cc(OC)ccc12	.	1.8	.
COc1ccc(/C=C/C(=O)OCC(=O)Nc2cc(C(F)(F)F)ccc2Cl)cc1	-6	0.49	.
CC1=CC(C)(C)N(C(=O)CSc2nncn2C)c2ccccc21	14	.	.
COc1cc([C@@H]2[C@H]3CN(C)CC=C3C(C#N)=C(N)C2(C#N)C#N)cc2c1OCO2	.	-0.7	.
O=C(N/N=C/c1ccsc1)c1cc(-c2ccncc2)nc2ccccc12	16	3*	0.081
CC(=O)c1sc2nsc(SCCN3CCCCC3)c2c1N	19	.	0.053*
Cc1[nH]n(-c2ccccc2)c(=O)c1C(C[N+](=O)[O-])c1ccc(Cl)cc1 (configuration not stated)	10	-3*	0.061*
COc1ccccc1/C=N/NC(=O)COCC(=O)N/N=C/c1ccccc1OC	13	-1	.
SMILES	Calb biofilm kill	ROMK primary	ROMK retest
CC(=O)Nc1ccc(/C=C/c2ccc3c([N+](=O)[O-])cccc3n2)cc1	12	0.7	.
O=C(c1nnsc1S(=O)c1ccc(Cl)cc1)N1CCOCC1 (configuration not stated)	-10	-6.3*	0.052*
Cc1cc(=O)oc2cc(OCCSCCN3CCCCC3)ccc12	11	.	.
CC(=O)N1CCN(C(=S)c2ccc(-c3ccc(Cl)cc3)o2)CC1	.	-2.5*	0.055*
CCSc1nc2ccccc2c(=O)n1CCc1ccc(OC)c(OC)c1	24	.	0.082
COC(=O)c1cc(S(=O)(=O)C(C)C)c(S(C)=O)s1 (configuration not stated)	24	.	.
O=C(c1ccccc1)c1c2c(cc3sc4ccccc4[n+]13)-c1cccc3cccc-2c13	25	.	0.045*
CCCCN(C)C(=O)C1CCN(Cc2ccc(OCc3ccccc3)cc2)CC1	8	-4.4*	0.061*
CN(C)CC(O)CN1C(=O)N(CN2C(=O)N(CC(O)CN(C)C)C(=O)C2(C)C)C(C)(C)C1=O (configuration not stated)	-1	0.91	.
COc1ccc(C(=O)Nc2ccc3oc(-c4cccnc4)nc3c2)cc1OC	37	-1	.
Cc1c(N2CCCC2)cc2c(c1NC(=O)c1ccccc1Cl)C(C)(C)CC2(C)C	17	.	.
O=c1oc2ccc3ccccc3c2cc1-c1nnc(-c2cccs2)o1	14	-3*	?
COC(=O)Nc1nc(-c2ccccc2)c(C(=O)c2ccc(Cl)cc2)s1	.	2	.
CC(=O)c1sc(NC(=O)c2c(F)cccc2F)nc1-c1ccccc1	-2	-12*	0.078
COC(=O)c1cc(C)ccc1OCc1ccc([N+](=O)[O-])cc1	18	-13*	?
CCCCOC(=O)C1CCC[C@@H](C)N1 (some centres not stated)	.	.	0.079
Cc1nn(CC(=O)Nc2ccc(S(=O)(=O)N(C)C)cc2)c(C)c1[N+](=O)[O-]	14	0.68	.
CC(C)(C)Nc1nc(Cl)nc(NCc2ccccc2)n1	22	-8.5*	0.047*
Cc1csc2c(N3CCC(C(=O)O)CC3)ncnc12	15	-0.59	.
Cc1c(C(=O)O)oc2ccc(S(=O)(=O)N(CC(C)C)CC(C)C)cc12	.	1.6	.
CCOC(=O)C(NC(=O)Nc1ccc(C(N)=O)cc1)(c1ccccc1)C(F)(F)F (configuration not stated)	13	-0.38	.
COc1ccc(Cl)cc1N(CC(=O)Nc1ccc2c(c1)OCO2)S(C)(=O)=O	.	-1.2	.
Cc1occc1C(=O)NNC(=O)Nc1ccc([N+](=O)[O-])cc1	4	0.053	.
Cn1c(SCc2nnc3n2CCCCC3)nc2ccccc21	.	.	0.081
COCCNc1c(-c2cc3ccc(C)c(C)c3[nH]c2=O)nc2ccccn12	30	0.12	.
SMILES	Calb biofilm kill	ROMK primary	ROMK retest
COc1ccc(OC)c(NC(=O)c2cccc(S(=O)(=O)N(Cc3ccccc3)c3ccccc3OC)c2)c1	20	.	0.078
CO[C@H]1C[C@@H]2CC[C@@H](C)[C@@](O)(O2)C(=O)C(=O)N2CCCC[C@H]2C(=O)O[C@H]([C@H](C)C[C@@H]2CC[C@@H](O)[C@H](OC)C2)CC(=O)[C@H](C)C=C(C)[C@@H](O)[C@@H](OC)C(=O)[C@H](C)C[C@H](C)C=CC=CC=C1C	17	.	.
O=C(c1cc(N2C(=O)C3C4CCC(C4)C3C2=O)ccc1Cl)N1CCN(c2ccc(F)cc2)CC1 (configuration not stated)	13	-5*	0.061*
Cc1ccc2[nH]c3c(N4CCN(Cc5ccc6c(c5)OCO6)CC4)ncnc3c2c1	.	-3.8*	0.061*
O=C1C=CC(=O)C(C2=C3C(=O)N(CCc4ccccc4)CC(=O)N3CCC2)=C1	8	-3*	0.051*
COc1ccccc1C1(CCNC(C)c2cccs2)CCOC(C(C)C)C1 (configuration not stated)	3	.	0.041*
Cc1ccc(C(=O)N2CCN(S(=O)(=O)c3ccc(C)c([N+](=O)[O-])c3)C2)cc1	16	0.75	.
O=C1CCC(C(=O)Nc2ccccc2N2CCOCC2)=NN1	22	-0.33	.
COc1ccc(C2CC(C)(c3ccc(OC)cc3)Nc3ccccc3N2)cc1 (configuration not stated)	24	.	0.087
O=S1(=O)N=C(Oc2cccc3ccccc23)c2ccccc21	19	0.026	.
Clc1ccccc1Cc1noc(CN2CCCCC2CCc2ccccn2)n1 (configuration not stated)	13	.	.
O=C(Nc1sc2c(c1C(=O)c1ccccc1)CCCC2)c1cccnc1	13	-3.7*	0.068*
O=S1(=O)CCN(OCc2ccc(Cl)cc2)CC1	10	-0.3	.
CCOC(=O)c1cc(COc2cc(Cl)cc(Cl)c2)on1	-4	0.48	.
S=C(Nc1ccc(Oc2ccccc2)cc1)N1CCN(c2ccccn2)CC1	9	2.6*	0.082
CCCCCCCCn1ccc(=N)cc1	11	-0.77	.
O=C(CCCCCNC(=S)Nc1ccc(Cl)cc1)C[N+](=O)[O-]	2	0.61	.
